Rows were chosen to be rich in hits. Some 4.4% of all compounds tested hit in one or more screens of this group.
T cruzi repl – blocks replication of Trypanosoma cruzi; T. cruzi beta-gal in NIH3T3, luminescence, 90 h; inhibition, % (test concentration not listed); 300,000 tested, 1.4% active;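 active means mean inhibition across valid replicates above about 55%, limit read from the data; inconclusive means mean below that limit but half or more replicates reach it; inactive means mean below it, under half of replicates reach it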;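 further: signal also drops with host cell toxicity which is not excluded here; 0% = plate median of DMSO wells and 100% = zero luminescence signal; higher percent means less beta-gal luminescence so fewer parasites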
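System: Mouse NIH/3T3 fibroblasts infected with β-gal-expressing T. cruzi Tulahuen C4 | Quantity: NIH/3T3 cells, 5,000 per well | Reagent: 5000 reporter trypomastigotes per well | Dosing: Compound pinned at 50 nL/well, DMSO | Schedule: 3 h host attachment, then at least 90 h co-culture | Detection: GalScreen luminescence, 60 min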
Calb FLC – affects C. albicans growth with fluconazole | growth inhibition, % (test concentration not listed) | C. albicans CaCi-2 + fluconazole, Alamar Blue growth, 48 h | AID 1979 | 300,000 tested, 0.57% active;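 active means growth inhibition above about 58% in most replicates, limit read from the data, passing the limit was not always enough; inconclusive means exactly half the replicates above a set limit; inactive means most replicates below a set limit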;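 further: all wells also contain fluconazole at 8 µg/ml as a sub-toxic cotreatment; 0% = median of DMSO wells and 100% = median of geldanamycin control wells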
HSF1 activator – increases HSF-1 driven luciferase reporter signal. NIH3T3-HGL HSF-1 luciferase reporter, MG132, 8 h; 100% = twice DMSO control signal. activation, % at 9 µM. 300,000 tested, 1.7% active. AID 504408;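 active means mean replicate activation of at least 50% with a set share of replicates each reaching 50%; inconclusive means only one of those two conditions met; inactive means mean below 50% and too few replicates reaching it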;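 further: 0% = median of the neutral control wells and 100% = twice that signal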
HIF act – HIF pathway transcriptional activation. AID 1910. 300,000 tested, 0.32% active. U2OS HRE-luciferase reporter, luminescence; normalized: DMSO 0%, desferrioxamine 100%. activation, % at 7.5 µM (by protocol);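 active means mean activation of at least 10% of the iron chelator positive control signal, with at least half of replicates also reaching 10%; inconclusive means mean and replicate majority disagree about reaching 10%; inactive means mean and most replicates under 10%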
HSF1 inh – HSF1 inhibition; NIH3T3-HGL HSE-luciferase, MG132-induced, luminescence 8 h; hits give low values; activity change, negative = inhibition, % at 7.5 µM (by protocol); 300,000 tested, 0.77% active; AID 2098;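 active means more than half of replicate wells show activity change below -50%, luminescence cut by over half; inconclusive means some wells, but at most half, below -50%; inactive means no replicate well below -50%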;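 further: luciferase reports HSF-1 transcriptional activity via heat shock element; 0% = median of DMSO wells and -100% = zero luminescence signal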
Numbers without * were called inactive; ? = inconclusive; / = no result shown.

SMILES | T cruzi repl | Calb FLC | HSF1 activator | HIF act | HSF1 inh
Cc1c(C(=O)O)sc2c1c(=O)n(Cc1ccccc1)c(=O)n2C | 3 | 8 | 4 | -1 | 3
Cc1cc(N2CCN(C)CC2)ccc1NC(=O)c1ccc(-c2ccc(Cl)cc2)o1 | 59* | 17 | 3 | -1 | -1
Cc1ccc(C(NC(=O)/C=C\c2ccc3c(c2)OCO3)C(=O)Nc2ccc3c(c2)OCO3)cc1 (stereo not given) | ? | 0 | 99* | 0 | 39
CC1(C)C(O)=C(c2nc3ccccc3[nH]2)C(=N)N1c1ccccc1 | -14 | 100* | 32 | 0 | -2
Cc1ccc2[nH]c(=O)c(COC(=O)c3cccs3)cc2c1 | 5 | 10 | -12 | 2 | -9
O=C(CSc1ccc(F)cc1)Nc1ccc(Br)cc1 | -18 | -11 | 102* | 3 | 47
CCCCn1c(=O)c2c(O)cc(=O)oc2c2ccccc21 | -23 | 27 | 1 | 22* | 7
Cc1ccc(-n2c([O-])nc(-[n+]3ccccc3)c2C=O)cc1 | -5 | 5 | 2 | 1 | -2
O=[N+]([O-])/C=C\c1ccc(N2CCCC2)c(F)c1 | 2 | 0 | 79* | 2 | 47
COc1ccccc1NC(=O)NNC(=O)c1cc2ccccc2cc1O | -2 | 86* | -49 | 0 | -36
COc1ccc(C(=O)NC(=S)N(C)C2CCCCC2)cc1 | / | 4 | / | / | /
COc1ccc(Cl)cc1-n1c(C)ccc1C | -15 | 2 | -1 | 0 | 3
O=C(Nc1nc2ccccc2s1)c1cnccn1 | -19 | 22 | 22 | 1 | 7
Cc1cccn2cc(COc3ccc(-c4ccccc4)cc3)nc12 | 21 | -34 | 69* | 3 | 36
O=C(CN(c1ccc(Cl)cc1)S(=O)(=O)c1ccc(Cl)c([N+](=O)[O-])c1)NCCc1ccccc1 | 74* | -4 | -24 | 0 | -2
CN(C)c1cccc(C(=O)NCc2ccc3c(c2)OCO3)c1 | 12 | -17 | 11 | 2 | 4
COc1ccc(NC(=O)C(OC(=O)c2cnccn2)c2ccccc2)cc1Cl (stereo not given) | -4 | -7 | 22 | 1 | 4
O=C(N=C1c2ccccc2CN1c1ccc(F)c(Cl)c1)c1cccnc1Cl | 26 | 40 | 69* | 3 | 61
CC1(C)Cc2c(C#N)c(N3CCCC3)nc(-c3ccco3)c2CO1 | -9 | 14 | 111* | 0 | 57
CN1C/C(=C\c2ccc(N3CCOCC3)cc2)C(=O)/C(=C/c2ccc(N3CCOCC3)cc2)C1 | -18 | 10 | 133* | 1 | 67
Cc1ccnc(NC(=O)c2cc([N+](=O)[O-])cc([N+](=O)[O-])c2)c1 | 60* | 38 | 6 | -1 | 2
N#Cc1c2c(c(Nc3ccc(O)cc3)n3c1nc1ccccc13)CCC2 | 5 | -5 | 66* | 0 | 30
Brc1ccc(-c2ccc(/C=N/Nc3nc4ccccc4[nH]3)o2)cc1 | 62* | 50 | 163* | 2 | 203
Cc1ccc(N(NC(=O)C(O)(c2ccccc2)c2ccccc2)C(=O)CCl)cc1 | -9 | -15 | 75* | 0 | 72
CC(=O)c1ccc(C(=O)N2CCCC(Nc3ccc(C(C)C)cc3)C2)s1 (stereo not given) | 5 | 3 | -4 | 13* | 5
SMILES | T cruzi repl | Calb FLC | HSF1 activator | HIF act | HSF1 inh
CC(=O)Nc1ccc(NC(=O)C2(C)CC2(Cl)Cl)cc1 (stereo not given) | -17 | -2 | -51 | 0 | -44
COCCN(C(=S)Nc1cccc(OC)c1)C1CCN(C(C)=O)CC1 | -6 | -1 | 22 | 1 | 9
Cc1ccc(C(=O)NCCNS(C)(=O)=O)cc1 | -3 | -25 | 6 | 0 | 6
Brc1ccc(C2C3=C(Nc4ncnn42)c2ccccc2OC3c2ccncc2)cc1 (stereo not given) | 60* | -19 | -10 | 0 | -5
COc1ccc(S(=O)(=O)N2CCOCC2)cc1NC(=O)Cn1nnc2ccccc2c1=O | 6 | 2 | 15 | -1 | -1
Cc1cc(Cl)c2oc(C(=O)N3CCN(c4ccncc4)CC3)c(C)c2c1 | 61* | -11 | -8 | -3 | -6
c1ccc(-c2cn3nc(-c4ccccc4)sc3n2)cc1 | -11 | -11 | -61 | -2 | -56*
O=C(Nc1ccc(Br)cc1)c1cc([N+](=O)[O-])cc([N+](=O)[O-])c1 | 71* | -5 | -4 | -2 | 0
O=C(NC(=S)Nc1ccc(CN2CCOCC2)cc1)c1ccc([N+](=O)[O-])cc1 | -5 | -10 | -4 | 0 | -8
Cc1cccc(C(=O)NC2CCN(C(=O)Nc3ccccc3C)CC2)c1 | 15 | -2 | -4 | 0 | 0
CCOC(=O)c1ccc(Nc2ncnc3nc[nH]c23)cc1 | -4 | 12 | -78 | 4 | -75*
CCc1ccc2oc(-c3ccc(OC)cc3)cc(=Nc3c(C)n(C)n(-c4ccccc4)c3=O)c2c1 | 64* | 71* | -1 | -2 | 1
COc1cc(/C=C/C(=O)OCC(=O)Nc2sc3c(c2C#N)CCC(C)C3)ccc1OCC#N (stereo not given) | -1 | 14 | 1 | 2 | 0
O=C(CCC1CCCC1)NCCS(=O)(=O)N1CCN(c2ccccc2)CC1 | 3 | -7 | -11 | 3 | 6
O=C(c1cccs1)c1no[n+]([O-])c1C(=O)c1cccs1 | 62* | 15 | -4 | -2 | 1
O=C(CN1CCC(c2nc3ccccc3s2)CC1)NCc1cccs1 | 68* | 13 | 2 | 1 | -5
O=C(Cc1cccs1)Nc1cccc(-c2nc3cc4ccccc4cc3[nH]2)c1 | 37 | 23 | 74* | 4 | 39
Cc1ccc(OCC(=O)O/N=C(\N)c2ccccn2)cc1 | -18 | 14 | 57* | 2 | 28
CCOc1ccccc1C(=O)N[C@H](C(=O)Nc1nc2c(s1)CCCC2)C(C)C | 69* | -22 | 22 | 1 | -3
COc1ccc(CN2C(=O)c3ccccc3C2=O)cc1C(=O)Nc1ccccc1N1CCOCC1 | -24 | 38 | 0 | -1 | 7
O=C(Nc1cccn2ncnc12)C(F)(F)F | -16 | 23 | 63* | -1 | 19
Cc1nn2c([nH]c(=O)c3ccccc32)c1C=O | -14 | 83* | -1 | -1 | 0
O=c1cc(CN2CCN(C/C=C/c3ccccc3)CC2)c2cc(O)ccc2o1 | 58* | -11 | 0 | -1 | 3
COC(=O)c1ccc(COc2ccc(/C=C(\C#N)c3nc4ccccc4[nH]3)cc2OC)o1 | 40 | 79* | 20 | 0 | 9
CCNS(=O)(=O)c1ccc(C)c(-n2cnnn2)c1C | 11 | -1 | 7 | 0 | 4
COc1cc2c(cc1OC)CN(C(=O)CCCOc1ccc(Cl)cc1Cl)CC2 | 28 | 9 | 7 | 0 | 7
